ChEMBL document CHEMBL4130542, “Daedophamide, a Cytotoxic Cyclodepsipeptide from a Daedalopelta sp. Sponge Collected in Indonesia” (2017)

Assays:
Format in all cases: functional
[1] = system: MDA-MB-231; experiment: Cytotoxicity against human MDA-MB-231 cells after 48 hrs by sulforhodamine B assay; settings: MDA-MB-231, 48 h; for CC50: read-out: LC50 (the source's name)
Summary of the method: (§1)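 Human carcinoma lines (A-549 lung, MDA-MB-231 breast adenocarcinoma, HT-29 colorectal, PSN-1 pancreas). Cell survival estimated with the NCI algorithm. Three dose-response parameters derived: GI50 (50% growth inhibition vs control cells), TGI (total growth inhibition vs control) and LC50 (50% cell death vs control). GI50 calculated by a literature procedure.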

[2] = system: HT-29; experiment: Cytotoxicity against human HT-29 cells after 48 hrs by sulforhodamine B assay; settings: HT-29, 48 h; for CC50: read-out: LC50 (the source's name); summary of the method: as §1
[3] = system: A549; experiment: Cytotoxicity against human A549 cells after 48 hrs by sulforhodamine B assay; settings: A549, 48 h; for CC50: read-out: LC50 (the source's name); summary of the method: as §1
[4] = system: PSN1; experiment: Cytotoxicity against human PSN1 cells after 48 hrs by sulforhodamine B assay; settings: PSN1, 48 h; for CC50: read-out: LC50 (the source's name); summary of the method: as §1

Row | SMILES | GI50 [1] [nM] | TGI [1] [nM] | CC50 [1] [nM] | GI50 [2] [nM] | TGI [2] [nM] | CC50 [2] [nM] | GI50 [3] [nM] | TGI [3] [nM] | CC50 [3] [nM] | GI50 [4] [nM] | TGI [4] [nM] | CC50 [4] [nM]
1 | CO[C@H](C)[C@@H]1NC(=O)[C@H](CCC(N)=O)N(C)C(=O)[C@H](CC(C)C)NC(=O)[C@@H](CCCNC(=N)N)NC(=O)[C@@H](CO)NC(=O)[C@H](NC(=O)[C@@H](NC(=O)[C@H](O)[C@H](O)[C@H](CCCNC(=N)N)NC(=O)[C@@H](C)NC(=O)[C@H](C)[C@H](O)[C@H](C)C[C@H](C)CC(C)C)[C@@H](C)[C@@H](C)C(N)=O)[C@@H](C)OC(=O)[C@@H]2CCCCN2C(=O)[C@@H](CC(=O)O)NC1=O | 300 | 600 | 900 | 600 | 800 | 1300 | 400 | 500 | 700 | 200 | 300 | 600
2 | COc1cccc2c1C(=O)c1c(O)c3c(c(O)c1C2=O)C[C@@](O)(C(=O)CO)C[C@@H]3O[C@H]1C[C@H](N)[C@H](O)[C@H](C)O1 [DOXORUBICIN] | 200 | 500 | 2400 | 300 | 900 | > 17200 | 200 | 900 | > 17200 | 200 | 500 | 3100
